Tests used:
[1] = Oral bioavailability in dog at 3 mg/kg; type: ADME, organism-based, Canis lupus familiaris; settings: in vivo
[2] = Half life in dog at 3 mg/kg, po; type: ADME, organism-based, Canis lupus familiaris; set-up: dose 3 mg/kg, route oral; settings: in vivo
Hepatitis C virus [3] = experiment: Antiviral activity against Hepatitis C virus 2a by replicon-based assay; type: functional, organism-based, Hepacivirus hominis; settings: genotype 2a
Hepatitis C virus [4] = experiment: Antiviral activity against Hepatitis C virus 1b con1 infected in human hepatoma cells assessed as decrease in replicon RNA level after 3 days by RT-PCR analysis; type: functional, organism-based, Hepacivirus hominis; settings: genotype 1b Con1, 72 h
How it was run: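 Con1 genotype 1b replicon cells were seeded at 5000 cells/well one day before treatment. Compound in DMSO was added (final 0.5% DMSO, 10% FBS) as 10 serial twofold dilutions in triplicate. Cells were harvested 3 days after dosing. Replicon RNA was quantified by real-time RT-PCR (Taqman), normalized to GAPDH RNA, and EC50 was calculated.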

[5] = AUC in dog at 3 mg/kg, po; type: ADME, organism-based, Canis lupus familiaris; set-up: dose 3 mg/kg, route oral; settings: plasma
How it was run: (§1)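 Oral dosing of the HCl salt at 3 mpk; plasma AUC reported in µM.h.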

[6] = Oral bioavailability in rat at 10 mg/kg; type: ADME, organism-based; settings: in vivo
[7] = Drug uptake in rat liver at 10 mg/kg, po at 6 hrs; type: ADME, organism-based; set-up: dose 10 mg/kg, route oral; settings: read-out: Drug uptake
How it was run: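 Rats were dosed orally at 10 mpk in 0.4% methylcellulose, n=2. Animals were sacrificed at 6 h, and liver was harvested and processed to measure compound concentration (liver C6 h).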

[8] = Cytotoxicity against human hepatoma cells assessed as inhibition of [14C]thymidine incorporation after 3 days by TopCount analysis; type: cell-based
How it was run: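 Replicon cells were seeded in scintillating microplates one day before treatment. Compound dilutions in triplicate were added with [methyl-14C]-thymidine (final 0.5 uCi/mL) and incubated 3 days. Incorporated label was counted by scintillation proximity. DNA CC50 is the concentration giving 50% inhibition of thymidine incorporation versus vehicle-treated cells.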

Cytochrome P450 2D6 = Cytochrome P450 2D6 (Homo sapiens, UniProt P10635); experiment: Inhibition of CYP2D6; type: ADME
Sequence of Cytochrome P450 2D6 (P10635 whole entry): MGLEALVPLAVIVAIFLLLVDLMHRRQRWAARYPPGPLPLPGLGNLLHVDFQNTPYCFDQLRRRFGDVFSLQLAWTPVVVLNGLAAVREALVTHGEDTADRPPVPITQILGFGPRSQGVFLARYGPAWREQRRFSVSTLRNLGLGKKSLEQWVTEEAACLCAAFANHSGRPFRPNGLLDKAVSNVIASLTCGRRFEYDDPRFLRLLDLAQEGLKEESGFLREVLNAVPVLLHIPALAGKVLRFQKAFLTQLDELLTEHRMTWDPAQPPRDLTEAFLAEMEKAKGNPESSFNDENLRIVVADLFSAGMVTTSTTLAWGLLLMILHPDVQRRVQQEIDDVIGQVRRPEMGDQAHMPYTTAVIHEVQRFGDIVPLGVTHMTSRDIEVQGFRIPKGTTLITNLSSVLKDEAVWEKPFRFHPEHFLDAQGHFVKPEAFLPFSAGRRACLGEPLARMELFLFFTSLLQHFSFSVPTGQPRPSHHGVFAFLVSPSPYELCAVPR

[9] = AUC in monkey at 3 mg/kg, po; type: ADME, organism-based, Macaca mulatta; set-up: dose 3 mg/kg, route oral; settings: rhesus monkey, plasma; how it was run: as §1
[10] = Half life in monkey at 3 mg/kg, po; type: ADME, organism-based, Macaca mulatta; set-up: dose 3 mg/kg, route oral; settings: rhesus monkey, in vivo
Hepatitis C virus [11] = experiment: Antiviral activity against Hepatitis C virus 1a by replicon-based assay; type: functional, organism-based, Hepacivirus hominis; settings: subtype 1a
[12] = Half life in rat at 10 mg/kg, po; type: ADME, organism-based; set-up: dose 10 mg/kg, route oral; settings: in vivo
[13] = AUC (0 to 24 hrs) in rat at 10 mg/kg, po; type: ADME, organism-based; set-up: time < 24 hr, dose 10 mg/kg, route oral; settings: plasma
[14] = Clearance in monkey at 3 mg/kg, po; type: ADME, organism-based, Macaca mulatta; set-up: dose 3 mg/kg, route oral; settings: rhesus monkey, in vivo
Cytochrome P450 3A4 = Cytochrome P450 3A4 (Homo sapiens, UniProt P08684); experiment: Inhibition of CYP3A4; type: ADME
Sequence of Cytochrome P450 3A4 (P08684 whole entry): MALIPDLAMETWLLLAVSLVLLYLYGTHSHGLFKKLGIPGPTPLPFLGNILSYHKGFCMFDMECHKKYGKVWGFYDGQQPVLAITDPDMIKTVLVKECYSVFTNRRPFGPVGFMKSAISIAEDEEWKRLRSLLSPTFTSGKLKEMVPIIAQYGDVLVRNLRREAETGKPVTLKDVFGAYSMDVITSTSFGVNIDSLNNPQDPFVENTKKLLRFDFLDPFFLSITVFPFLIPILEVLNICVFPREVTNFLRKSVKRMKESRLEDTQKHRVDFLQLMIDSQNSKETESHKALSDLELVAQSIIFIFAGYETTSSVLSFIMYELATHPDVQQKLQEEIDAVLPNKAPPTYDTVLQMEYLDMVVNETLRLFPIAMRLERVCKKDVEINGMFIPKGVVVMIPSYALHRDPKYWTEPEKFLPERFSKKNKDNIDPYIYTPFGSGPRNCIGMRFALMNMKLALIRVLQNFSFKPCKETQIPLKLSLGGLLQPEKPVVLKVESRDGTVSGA

[15] = Clearance in dog at 3 mg/kg, po; type: ADME, organism-based, Canis lupus familiaris; set-up: dose 3 mg/kg, route oral; settings: in vivo
Cytochrome P450 2C9 = Cytochrome P450 2C9 (Homo sapiens, UniProt P11712); experiment: Inhibition of CYP2C9; type: ADME
Sequence of Cytochrome P450 2C9 (P11712 whole entry): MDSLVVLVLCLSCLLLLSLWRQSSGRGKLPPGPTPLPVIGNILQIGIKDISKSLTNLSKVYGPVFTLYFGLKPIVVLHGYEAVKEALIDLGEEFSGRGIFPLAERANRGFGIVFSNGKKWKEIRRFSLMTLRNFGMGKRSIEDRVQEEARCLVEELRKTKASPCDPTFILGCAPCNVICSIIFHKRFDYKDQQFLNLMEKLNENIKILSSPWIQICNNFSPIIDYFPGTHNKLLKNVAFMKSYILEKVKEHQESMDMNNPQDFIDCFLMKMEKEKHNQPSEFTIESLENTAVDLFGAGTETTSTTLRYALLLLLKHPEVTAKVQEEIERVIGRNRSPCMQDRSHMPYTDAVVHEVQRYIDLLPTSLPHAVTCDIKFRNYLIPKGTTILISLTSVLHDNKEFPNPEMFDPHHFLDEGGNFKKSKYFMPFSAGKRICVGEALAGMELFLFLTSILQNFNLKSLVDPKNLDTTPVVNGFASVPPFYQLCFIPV

[16] = Oral bioavailability in monkey at 3 mg/kg; type: ADME, organism-based, Macaca mulatta; settings: rhesus monkey, in vivo
[17] = Cytotoxicity against human hepatoma cells assessed as decrease in GADPH RNA level after 3 days by Rt-PCR analysis; type: cell-based
[18] = Clearance in rat at 10 mg/kg, po; type: ADME, organism-based; set-up: dose 10 mg/kg, route oral; settings: in vivo
[19] = Cytotoxicity against human hepatoma cells after 3 days by MTS assay; type: cell-based
How it was run: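 MTS cell proliferation assay on replicon cells handled as in the replicon activity assay (seeded one day before, 0.5% DMSO, 10% FBS, serial dilutions), read 3 days after dosing. CC50 is the concentration giving 50% inhibition relative to vehicle-treated cells.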

| Structure (SMILES) | bioavailability [1] [%] | half-life [2] [h] | EC50 (Hepatitis C virus [3]) [nM] | EC50 (Hepatitis C virus [4]) [nM] | AUC [5] [µM·h] | bioavailability [6] [%] | concentration at 6 h [7] [ng/g] | CC50 at 72 h [8] [nM] | INH (Cytochrome P450 2D6) [µM] | AUC [9] [µM·h] | half-life [10] [h] | EC50 (Hepatitis C virus [11]) [nM] | half-life [12] [h] | AUC(0-t) at 24 h [13] [µM·h] | CL/F [14] [mL/min/kg] | INH (Cytochrome P450 3A4) [µM] | CL/F [15] [mL/min/kg] | INH (Cytochrome P450 2C9) [µM] | bioavailability [16] [%] | CC50 at 72 h [17] [nM] | further results |
| --- | --- | --- | --- | --- | --- | --- | --- | --- | --- | --- | --- | --- | --- | --- | --- | --- | --- | --- | --- | --- | --- |
| Cc1nc(N[C@H](C)c2ccc(OC(F)(F)F)cc2)nc(N[C@@H]2C[C@H](CO)[C@@H](O)[C@H]2O)c1-c1nc2c(C3CC3)nccc2s1.Cl | 32 | 5.2 | 180 | 60 | 5.1 | 18 | 11000 | > 25000 | > 20 | 1.3 | 4.4 | 400 | 5 | 5.2 | 7.2 | > 20 | 4.2 | > 20 | 12 | 25000 | CL/F [18]: 11 mL/min/kg; CC50 at 72 h [19]: > 25000 nM |
| Cc1nc(N[C@H](C)c2ccc(OC(F)(F)F)cc2)nc(N[C@@H]2C[C@H](CO)[C@@H](O)[C@H]2O)c1-c1nc2c(C)nccc2s1.Cl | 31 | 4.2 | 80 | 16 | 2.9 | 15 | 2820 | > 25000 | > 20 | 0.3 | 3.3 | 70 | 2.5 | 1.1 | 20 | > 20 | 9.8 | > 20 | 7 | 25000 | CL/F [18]: 40 mL/min/kg; CC50 at 72 h [19]: > 25000 nM |

Reference: ChEMBL document CHEMBL2069243, “Synthesis and SAR of pyridothiazole substituted pyrimidine derived HCV replication inhibitors” (Bioorg Med Chem Lett, 2012)
